Test results as given in ChEMBL document CHEMBL1806473, “Structure-based optimization of click-based histone deacetylase inhibitors” (Eur J Med Chem, 2011).

Legend:
SK-MEL-28 [1] = experiment: Antiproliferative activity against human SK-MEL-28 cells by SRB assay; type: functional
Summary of the method: (§1)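 Tested in the NCI in vitro human tumor cell line screen, run by the National Cancer Institute. Each compound was given at five concentrations (100, 10, 1.0, 0.1 and 0.01 μM). GI50 is the drug concentration that reduces growth of treated cells to half that of control cells during drug incubation, judged from the SRB signal.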

RPMI-8226 = experiment: Antiproliferative activity against human RPMI8226 cells by SRB assay; type: functional; summary of the method: as §1
MCF7 [2] = experiment: Antiproliferative activity against human MCF7 cells by SRB assay; type: functional; summary of the method: as §1
NCI-H226 = experiment: Cytotoxicity against human NCI-H226 cells; type: cell-based
A498 [3] = experiment: Antiproliferative activity against human A498 cells by SRB assay; type: functional; summary of the method: as §1
UO-31 = experiment: Antiproliferative activity against human UO31 cells by SRB assay; type: functional
Summary of the method: (§2)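 Cell growth was tested in the NIH in vitro disease-oriented human tumor cell line screen, which NCI ran for these compounds. Compounds were tested at five concentrations (100, 10, 1.0, 0.1 and 0.01 μM), and growth was read by SRB signal. GI50 is the drug concentration that reduces growth of treated cells to half that of control cells during drug incubation.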

UACC-257 = experiment: Antiproliferative activity against human UACC257 cells by SRB assay; type: functional; summary of the method: as §2
SK-MEL-5 [4] = experiment: Antiproliferative activity against human SK-MEL-5 cells by SRB assay; type: functional; summary of the method: as §1
HCC 2998 [5] = experiment: Cytotoxicity against human HCC2998 cells; type: cell-based
Summary of the method: (§3)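 Tested in the NCI in vitro disease-oriented human tumour cell line screen, with screening performed by NCI. Growth was read by SRB signal over the drug incubation period at five concentrations: 100, 10, 1.0, 0.1 and 0.01 μM. GI50 is the concentration that reduces growth of treated cells to half that of control cells.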

Malme-3M [6] = experiment: Cytotoxicity against human MALME-3M cells; type: cell-based; summary of the method: as §3
HOP-62 [7] = experiment: Antiproliferative activity against human HOP62 cells by SRB assay; type: functional; summary of the method: as §1
HCC 2998 [8] = experiment: Antiproliferative activity against human HCC2998 cells by SRB assay; type: functional; summary of the method: as §1
TK-10 = experiment: Cytotoxicity against human TK10 cells; type: cell-based
Summary of the method: (§4)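 Screened by NCI in its in vitro disease-oriented human tumour cell line panel. Compounds tested at five concentrations (100, 10, 1.0, 0.1 and 0.01 μM). Growth read by sulforhodamine B (SRB) signal. GI50 is the concentration reducing growth of treated cells to half that of control cells during the drug incubation.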

SN12C = experiment: Antiproliferative activity against human SN12C cells by SRB assay; type: functional; summary of the method: as §1
OVCAR-3 = experiment: Antiproliferative activity against human OVCAR3 cells by SRB assay; type: functional; summary of the method: as §1
SK-OV-3 = experiment: Cytotoxicity against human SKOV3 cells; type: cell-based
K562 = experiment: Antiproliferative activity against human K562 cells by SRB assay; type: functional; summary of the method: as §1
HCT-15 [9] = experiment: Antiproliferative activity against human HCT15 cells by SRB assay; type: functional; summary of the method: as §1
EKVX = experiment: Antiproliferative activity against human EKVX cells by SRB assay; type: functional; summary of the method: as §1
HOP-92 = experiment: Cytotoxicity against human HOP92 cells; type: cell-based
LOX IMVI [10] = experiment: Antiproliferative activity against human LOXIMVI cells by SRB assay; type: functional; summary of the method: as §1
HOP-62 [11] = experiment: Cytotoxicity against human HOP62 cells; type: cell-based; summary of the method: as §3
HCT-15 [12] = experiment: Cytotoxicity against human HCT15 cells; type: cell-based; summary of the method: as §3
786-0 = experiment: Cytotoxicity against human 786-0 cells; type: cell-based
SR = experiment: Cytotoxicity against human SR cells; type: cell-based; summary of the method: as §4
BT-549 = experiment: Antiproliferative activity against human BT549 cells by SRB assay; type: functional; summary of the method: as §1
SNB-19 = experiment: Cytotoxicity against human SNB19 cells; type: cell-based; summary of the method: as §4
ACHN [13] = experiment: Cytotoxicity against human ACHN cells; type: cell-based
NCI-H522 = experiment: Antiproliferative activity against human NCI-H522 cells by SRB assay; type: functional; summary of the method: as §1
SF-295 = experiment: Antiproliferative activity against human SF295 cells by SRB assay; type: functional; summary of the method: as §1
KM12 = experiment: Cytotoxicity against human KM12 cells; type: cell-based
HL-60(TB) = experiment: Antiproliferative activity against human HL-60(TB) cells by SRB assay; type: functional; summary of the method: as §3
M14 = experiment: Cytotoxicity against human M14 cells; type: cell-based
U-251 = experiment: Antiproliferative activity against human U251 cells by SRB assay; type: functional; summary of the method: as §2
Malme-3M [14] = experiment: Antiproliferative activity against human MALME-3M cells by SRB assay; type: functional; summary of the method: as §1
SK-MEL-5 [15] = experiment: Cytotoxicity against human SK-MEL-5 cells; type: cell-based
OVCAR-8 = experiment: Cytotoxicity against human OVCAR8 cells; type: cell-based
MCF7 [16] = experiment: Cytotoxicity against human MCF7 cells; type: cell-based
[17] = Cytotoxicity against human Hs 578T cells; type: cell-based
UACC-62 = experiment: Cytotoxicity against human UACC62 cells; type: cell-based; summary of the method: as §4
IGROV-1 = experiment: Cytotoxicity against human IGROV1 cells; type: cell-based
Histone deacetylase = experiment: Inhibition of HDAC in human HeLa cells using Ac-Arg-Gly-Lys(Ac)-AMC as fluorescent substrate after 20 mins by fluorescence assay; type: cell-based
HT-29 = experiment: Cytotoxicity against human HT-29 cells; type: cell-based; summary of the method: as §3
A498 [18] = experiment: Cytotoxicity against human A498 cells; type: cell-based
PC-3 = experiment: Cytotoxicity against human PC3 cells; type: cell-based
HCT-116 = experiment: Cytotoxicity against human HCT116 cells; type: cell-based; summary of the method: as §3
ACHN [19] = experiment: Antiproliferative activity against human ACHN cells by SRB assay; type: functional; summary of the method: as §1
SK-MEL-28 [20] = experiment: Cytotoxicity against human SK-MEL-28 cells; type: cell-based
LOX IMVI [21] = experiment: Cytotoxicity against human LOXIMVI cells; type: cell-based
MDA-MB-468 = experiment: Antiproliferative activity against human MDA-MB-468 cells by SRB assay; type: functional; summary of the method: as §1
SF-268 = experiment: Cytotoxicity against human SF268 cells; type: cell-based; summary of the method: as §3
SW-620 = experiment: Antiproliferative activity against human SW620 cells by SRB assay; type: functional; summary of the method: as §2
MDA-MB-231 = experiment: Antiproliferative activity against human MDA-MB-231 cells by SRB assay; type: functional; summary of the method: as §1
MOLT-4 = experiment: Antiproliferative activity against human MOLT4 cells by SRB assay; type: functional; summary of the method: as §1

CC(/C=C/c1ccccc1)n1cc(/C=C/C(=O)NO)nn1 (centres undefined)
GI50 (SK-MEL-28 [1]): 819 nM
GI50 (RPMI-8226): 407 nM
GI50 (MCF7 [2]): 1160 nM
LC50 (NCI-H226): 71400 nM
GI50 (A498 [3]): 472 nM
GI50 (UO-31): 549 nM
GI50 (UACC-257): 1350 nM
GI50 (SK-MEL-5 [4]): 573 nM
LC50 (HCC 2998 [5]): 6910 nM
LC50 (Malme-3M [6]): 51900 nM
GI50 (HOP-62 [7]): 1340 nM
GI50 (HCC 2998 [8]): 927 nM
LC50 (TK-10): 31900 nM
GI50 (SN12C): 1290 nM
GI50 (OVCAR-3): 1130 nM
LC50 (SK-OV-3): 21800 nM
GI50 (K562): 355 nM
GI50 (HCT-15 [9]): 2090 nM
GI50 (EKVX): 2090 nM
LC50 (HOP-92): 7530 nM
GI50 (LOX IMVI [10]): 438 nM
LC50 (HOP-62 [11]): 48200 nM
LC50 (HCT-15 [12]): 42800 nM
LC50 (786-0): 9030 nM
LC50 (SR): > 100000 nM
GI50 (BT-549): 2110 nM
LC50 (SNB-19): 37600 nM
LC50 (ACHN [13]): 5860 nM
GI50 (NCI-H522): 173 nM
GI50 (SF-295): 1060 nM
LC50 (KM12): 6820 nM
GI50 (HL-60(TB)): 269 nM
LC50 (M14): 9080 nM
GI50 (U-251): 777 nM
GI50 (Malme-3M [14]): 279 nM
LC50 (SK-MEL-5 [15]): 4520 nM
LC50 (OVCAR-8): 6910 nM
LC50 (MCF7 [16]): > 100000 nM
LC50 [17]: > 100000 nM
LC50 (UACC-62): 7990 nM
LC50 (IGROV-1): 5740 nM
IC50 (Histone deacetylase): 62 nM
LC50 (HT-29): 33900 nM
LC50 (A498 [18]): 4830 nM
LC50 (PC-3): > 100000 nM
LC50 (HCT-116): 3810 nM
GI50 (ACHN [19]): 765 nM
LC50 (SK-MEL-28 [20]): 24500 nM
LC50 (LOX IMVI [21]): 4120 nM
GI50 (MDA-MB-468): 299 nM
LC50 (SF-268): 12200 nM
GI50 (SW-620): 383 nM
GI50 (MDA-MB-231): 1380 nM
GI50 (MOLT-4): 377 nM
